In ChEMBL document CHEMBL1155221, “Identification of novel indanylsulfonamide guanylhydrazones as potent 5-HT6 serotonin receptor antagonists” (J Med Chem, 2009):

Tests used:
[1] = target: T1, 5-hydroxytryptamine receptor 6 (Homo sapiens, UniProt P50406); assay: Displacement of [3H]LSD from human cloned 5HT6 receptor expressed in human HeLa cells; format: cell-based
[2] = target: T1, 5-hydroxytryptamine receptor 6; assay: Inhibition of [3H]LSD binding to human recombinant 5HT6 receptor expressed in HEK293 cells at 100 nM after 60 mins by liquid scintillation counting; format: cell-based
Procedure, shortened: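 Single-point competition at 100 nM test compound against [3H]-LSD on membranes from HEK-293 cells expressing recombinant human 5-HT6 receptor. Percent inhibition of radioligand binding reported.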

[3] = target: T1, 5-hydroxytryptamine receptor 6; assay: Antagonist activity at human 5HT6 receptor expressed in HEK293F cells assessed as inhibition of 5-HT-stimulated cAMP production at […] after 30 mins by HTRF assay; format: functional, cell-based
Procedure, shortened: (§1)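 HEK-293F cells stably expressing human 5-HT6 receptor. Compounds were tested against 5-HT-stimulated cAMP production, with cAMP read by homogeneous time-resolved fluorescence (HTRF). Antagonism expressed as Imax and IC50. Data are mean ± SEM of three experiments.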

[4] = target: T1, 5-hydroxytryptamine receptor 6; assay: Displacement of [3H]LSD from human recombinant 5HT6 receptor expressed in HEK293 cells after 60 mins by liquid scintillation counting; format: cell-based
Procedure, shortened: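 Competition binding on membranes from HEK-293 cells expressing recombinant human 5-HT6 receptor, with [3H]-LSD as radioligand. […] Values are mean ± SEM of three experiments.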

[5] = target: T1, 5-hydroxytryptamine receptor 6; assay: Antagonist activity at human 5HT6 receptor expressed in HEK293F cells assessed as inhibition of 5-HT-stimulated cAMP production after 30 mins by HTRF assay; format: functional, cell-based; procedure, shortened: as §1
[6] = target: T1, 5-hydroxytryptamine receptor 6; assay: Antagonist activity at human 5HT6 receptor expressed in HEK293F cells assessed as inhibition of 5-HT-stimulated cAMP production at […] after 30 mins by HTRF assay relative to (+/-)-6-chloro-N-(3-(1-methylpyrrolidin-3-yl)-1H-inden-5-yl)imidazo[2,1-b]thiazole-5-sulfonamide; format: functional, cell-based
[7] = target: T2, Adrenergic receptor alpha-2 (Homo sapiens, UniProt P08913+P18825+P18089); assay: Inhibition of human alpha 2 adrenoceptor
T2 sequence (P08913 whole entry): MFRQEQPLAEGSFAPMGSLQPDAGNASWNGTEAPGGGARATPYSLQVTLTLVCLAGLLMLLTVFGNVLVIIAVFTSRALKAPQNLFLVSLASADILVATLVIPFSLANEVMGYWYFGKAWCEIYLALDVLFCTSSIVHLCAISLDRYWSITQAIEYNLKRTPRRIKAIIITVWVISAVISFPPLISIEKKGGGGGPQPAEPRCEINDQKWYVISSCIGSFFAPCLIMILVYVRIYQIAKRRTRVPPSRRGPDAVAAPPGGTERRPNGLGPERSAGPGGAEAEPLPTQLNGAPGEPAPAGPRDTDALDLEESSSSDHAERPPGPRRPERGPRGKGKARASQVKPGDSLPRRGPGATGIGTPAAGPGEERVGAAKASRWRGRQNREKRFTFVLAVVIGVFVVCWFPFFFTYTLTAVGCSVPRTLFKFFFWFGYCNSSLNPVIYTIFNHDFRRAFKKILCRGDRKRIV
T2 sequence (P18825 whole entry): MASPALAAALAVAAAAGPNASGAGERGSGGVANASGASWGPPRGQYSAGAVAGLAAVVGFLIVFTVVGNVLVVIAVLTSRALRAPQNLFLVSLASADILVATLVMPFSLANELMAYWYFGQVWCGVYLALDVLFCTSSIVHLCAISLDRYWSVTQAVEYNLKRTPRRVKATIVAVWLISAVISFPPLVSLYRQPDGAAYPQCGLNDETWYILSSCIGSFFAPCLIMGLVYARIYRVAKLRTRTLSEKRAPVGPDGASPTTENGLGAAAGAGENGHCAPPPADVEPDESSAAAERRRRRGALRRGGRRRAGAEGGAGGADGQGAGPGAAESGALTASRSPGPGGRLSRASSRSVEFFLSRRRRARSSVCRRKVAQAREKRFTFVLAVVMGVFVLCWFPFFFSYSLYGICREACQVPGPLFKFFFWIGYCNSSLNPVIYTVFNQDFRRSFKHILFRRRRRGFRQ
T2 sequence (P18089 whole entry): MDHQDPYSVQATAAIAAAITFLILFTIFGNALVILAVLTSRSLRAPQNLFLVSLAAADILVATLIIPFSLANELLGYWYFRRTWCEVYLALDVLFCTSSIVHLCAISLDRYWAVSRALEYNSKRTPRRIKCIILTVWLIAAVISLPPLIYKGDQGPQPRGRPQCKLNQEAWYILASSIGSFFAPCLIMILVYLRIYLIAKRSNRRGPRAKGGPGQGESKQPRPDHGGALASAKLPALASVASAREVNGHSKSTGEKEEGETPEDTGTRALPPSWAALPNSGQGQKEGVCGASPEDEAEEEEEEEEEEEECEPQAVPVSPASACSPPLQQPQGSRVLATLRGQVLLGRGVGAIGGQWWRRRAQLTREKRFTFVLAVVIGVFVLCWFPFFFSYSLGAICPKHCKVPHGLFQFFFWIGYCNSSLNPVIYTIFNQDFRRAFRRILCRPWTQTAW

[8] = target: T3, 5-hydroxytryptamine receptor 1A (Homo sapiens, UniProt P08908); assay: Inhibition of human 5HT1A receptor
T3 sequence (P08908 whole entry): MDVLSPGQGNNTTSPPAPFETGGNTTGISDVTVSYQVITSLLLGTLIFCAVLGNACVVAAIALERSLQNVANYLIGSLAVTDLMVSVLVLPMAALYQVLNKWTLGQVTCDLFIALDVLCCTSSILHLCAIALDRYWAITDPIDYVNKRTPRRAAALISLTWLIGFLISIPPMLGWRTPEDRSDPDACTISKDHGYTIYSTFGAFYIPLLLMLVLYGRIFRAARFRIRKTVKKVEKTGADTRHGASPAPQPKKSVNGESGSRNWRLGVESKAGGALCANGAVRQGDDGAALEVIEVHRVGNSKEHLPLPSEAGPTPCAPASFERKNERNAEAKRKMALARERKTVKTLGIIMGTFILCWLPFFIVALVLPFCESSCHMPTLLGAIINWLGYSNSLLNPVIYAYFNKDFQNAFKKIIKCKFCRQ

[9] = target: T4, Adrenergic receptor alpha-1 (Rattus norvegicus, UniProt P15823+P23944+P43140); assay: Inhibition of rat alpha 1 adrenoceptor
T4 sequence (P15823 whole entry): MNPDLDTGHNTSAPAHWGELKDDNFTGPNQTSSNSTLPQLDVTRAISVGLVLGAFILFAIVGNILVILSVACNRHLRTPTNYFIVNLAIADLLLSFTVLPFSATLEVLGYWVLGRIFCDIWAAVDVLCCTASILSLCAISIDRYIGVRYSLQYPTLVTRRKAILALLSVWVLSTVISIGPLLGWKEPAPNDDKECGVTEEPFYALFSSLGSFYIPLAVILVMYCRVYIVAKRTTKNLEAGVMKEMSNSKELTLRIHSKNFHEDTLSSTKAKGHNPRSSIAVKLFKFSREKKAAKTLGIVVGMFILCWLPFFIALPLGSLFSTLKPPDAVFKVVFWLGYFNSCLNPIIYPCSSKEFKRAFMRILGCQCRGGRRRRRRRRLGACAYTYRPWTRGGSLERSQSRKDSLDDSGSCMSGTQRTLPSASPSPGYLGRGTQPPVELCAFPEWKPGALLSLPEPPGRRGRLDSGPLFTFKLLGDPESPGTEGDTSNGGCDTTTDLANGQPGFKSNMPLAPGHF
T4 sequence (P23944 whole entry): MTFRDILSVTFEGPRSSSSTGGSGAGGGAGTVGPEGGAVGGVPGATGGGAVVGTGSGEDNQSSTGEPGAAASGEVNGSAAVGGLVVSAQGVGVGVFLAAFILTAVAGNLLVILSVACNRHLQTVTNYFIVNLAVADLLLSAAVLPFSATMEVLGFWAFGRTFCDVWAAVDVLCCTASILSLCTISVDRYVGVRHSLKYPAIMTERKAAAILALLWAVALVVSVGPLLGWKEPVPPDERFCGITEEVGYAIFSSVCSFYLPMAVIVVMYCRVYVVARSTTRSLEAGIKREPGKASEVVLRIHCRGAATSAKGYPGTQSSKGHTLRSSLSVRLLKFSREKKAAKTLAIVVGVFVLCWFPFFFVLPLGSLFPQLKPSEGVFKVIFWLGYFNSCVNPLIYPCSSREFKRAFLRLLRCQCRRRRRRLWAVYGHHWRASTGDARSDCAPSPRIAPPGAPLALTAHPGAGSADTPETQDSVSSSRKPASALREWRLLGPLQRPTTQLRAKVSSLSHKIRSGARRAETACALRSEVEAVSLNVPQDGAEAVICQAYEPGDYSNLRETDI
T4 sequence (P43140 whole entry): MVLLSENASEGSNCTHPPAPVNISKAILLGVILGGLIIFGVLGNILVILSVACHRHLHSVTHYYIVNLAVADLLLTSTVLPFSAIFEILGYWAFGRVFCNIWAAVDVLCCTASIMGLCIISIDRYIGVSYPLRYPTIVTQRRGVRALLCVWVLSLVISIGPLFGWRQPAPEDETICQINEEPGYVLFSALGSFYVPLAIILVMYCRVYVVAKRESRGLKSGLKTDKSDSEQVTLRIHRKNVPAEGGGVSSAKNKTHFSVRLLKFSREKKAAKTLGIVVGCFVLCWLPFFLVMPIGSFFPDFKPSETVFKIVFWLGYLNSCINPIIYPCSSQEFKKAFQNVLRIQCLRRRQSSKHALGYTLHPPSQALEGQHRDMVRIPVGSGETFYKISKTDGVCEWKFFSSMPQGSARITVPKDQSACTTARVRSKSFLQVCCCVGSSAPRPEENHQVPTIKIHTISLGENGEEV

[10] = target: T5, 5-hydroxytryptamine receptor 2C (Homo sapiens, UniProt P28335); assay: Inhibition of human 5HT2C receptor
T5 sequence (P28335 whole entry): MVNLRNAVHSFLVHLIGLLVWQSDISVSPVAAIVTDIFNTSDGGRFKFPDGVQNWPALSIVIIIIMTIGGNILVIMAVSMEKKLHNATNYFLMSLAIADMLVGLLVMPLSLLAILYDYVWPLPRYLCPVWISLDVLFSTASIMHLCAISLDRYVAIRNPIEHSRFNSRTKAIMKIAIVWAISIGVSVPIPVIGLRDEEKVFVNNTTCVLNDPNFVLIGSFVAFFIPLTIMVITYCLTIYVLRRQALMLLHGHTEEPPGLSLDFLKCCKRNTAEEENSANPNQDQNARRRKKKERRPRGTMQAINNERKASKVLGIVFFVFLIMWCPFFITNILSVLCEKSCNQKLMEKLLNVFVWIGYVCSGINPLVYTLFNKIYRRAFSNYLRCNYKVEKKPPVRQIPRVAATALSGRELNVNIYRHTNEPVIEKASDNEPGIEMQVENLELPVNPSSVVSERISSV

[11] = target: Sodium-dependent serotonin transporter (Homo sapiens, UniProt P31645); assay: Inhibition of human SERT
Chain of Sodium-dependent serotonin transporter (P31645 whole entry): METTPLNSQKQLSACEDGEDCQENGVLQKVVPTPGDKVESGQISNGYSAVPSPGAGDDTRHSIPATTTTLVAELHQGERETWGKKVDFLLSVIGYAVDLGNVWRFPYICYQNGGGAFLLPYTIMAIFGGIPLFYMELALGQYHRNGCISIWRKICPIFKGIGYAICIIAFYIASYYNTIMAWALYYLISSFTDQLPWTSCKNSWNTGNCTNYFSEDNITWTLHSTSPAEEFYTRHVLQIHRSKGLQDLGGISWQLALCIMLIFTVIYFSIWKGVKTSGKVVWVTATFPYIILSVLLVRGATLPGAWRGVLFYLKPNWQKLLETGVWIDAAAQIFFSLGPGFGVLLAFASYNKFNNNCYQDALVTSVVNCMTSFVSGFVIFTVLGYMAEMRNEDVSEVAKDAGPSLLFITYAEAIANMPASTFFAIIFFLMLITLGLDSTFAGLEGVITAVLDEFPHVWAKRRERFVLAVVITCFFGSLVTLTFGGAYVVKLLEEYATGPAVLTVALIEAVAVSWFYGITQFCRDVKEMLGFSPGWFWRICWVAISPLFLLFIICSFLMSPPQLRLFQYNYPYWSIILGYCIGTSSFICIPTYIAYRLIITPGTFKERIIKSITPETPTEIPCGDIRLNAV

T1 sequence (P50406 whole entry): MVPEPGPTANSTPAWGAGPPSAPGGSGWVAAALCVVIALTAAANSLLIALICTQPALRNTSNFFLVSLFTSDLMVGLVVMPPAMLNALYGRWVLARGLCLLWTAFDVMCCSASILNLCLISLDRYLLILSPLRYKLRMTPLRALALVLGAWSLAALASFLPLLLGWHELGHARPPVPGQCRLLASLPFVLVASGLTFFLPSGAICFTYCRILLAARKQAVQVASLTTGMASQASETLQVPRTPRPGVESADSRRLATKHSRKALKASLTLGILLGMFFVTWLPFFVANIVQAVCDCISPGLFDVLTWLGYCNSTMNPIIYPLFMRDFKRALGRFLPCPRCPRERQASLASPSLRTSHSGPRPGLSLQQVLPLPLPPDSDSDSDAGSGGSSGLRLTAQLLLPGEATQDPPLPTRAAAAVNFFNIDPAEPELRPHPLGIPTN

Row | SMILES | Ki [1] | inhibition [2] | Imax [3] | Ki [4] | IC50 [5] | Imax [6] | IC50 [7] | IC50 [8] | IC50 [9] | IC50 [10] | IC50 [11]
1 | COc1ccc(S(=O)(=O)Nc2ccc3[nH]cc(/C(C)=N/NC(=N)N)c3c2)cc1 | 1 nM | – | – | – | – | – | – | – | – | – | –
2 | CN1CCC(C2=CCc3ccc(NS(=O)(=O)c4c(Cl)nc5sccn45)cc32)C1 (centres undefined) | – | > 80% | 100% | 3 nM | 1580 nM | – | – | – | – | – | –
3 | Cl.N=C(N)N/N=C1\CCc2cc(NS(=O)(=O)c3c(Cl)nc4sccn34)ccc21 | – | > 80% | – | 2.6 nM | 47 nM | 173% | > 1000 nM | > 10000 nM | – | – | –
4 | C/C(=N\NC(=N)N)c1cn(S(=O)(=O)c2c(Cl)nc3sccn23)c2ccccc12 | ≤ 8 nM | – | – | – | – | – | – | – | – | – | –
5 | N=C(N)N/N=C1\CCc2c(NS(=O)(=O)c3c(Cl)nc4sccn34)cccc21 | – | 2% | – | – | – | – | – | – | – | – | –

More lines, now with the values ahead:

Row | Ki [1] | inhibition [2] | Imax [3] | Ki [4] | IC50 [5] | Imax [6] | IC50 [7] | IC50 [8] | IC50 [9] | IC50 [10] | IC50 [11] | SMILES
6 | – | > 80% | – | 1.6 nM | 58 nM | 157% | > 1000 nM | > 1000 nM | > 1000 nM | > 1000 nM | > 1000 nM | CC1Cc2ccc(NS(=O)(=O)c3c(Cl)nc4sccn34)cc2/C1=N/NC(=N)N.Cl (racemic)
7 | – | > 80% | – | 5.2 nM | 238 nM | 146% | > 1 ×10⁴ nM | > 1000 nM | – | > 1000 nM | > 10000 nM | CC1(C)C/C(=N\NC(=N)N)c2cc(NS(=O)(=O)c3c(Cl)nc4sccn34)ccc21.Cl
8 | – | > 80% | – | 1.2 nM | 96 nM | 127% | > 1 ×10⁴ nM | > 10000 nM | > 1000 nM | > 10000 nM | > 10000 nM | Cl.N=C(N)N/N=C1\CCc2ccc(NS(=O)(=O)c3c(Cl)nc4sccn34)cc21
